Structures are written as SMILES.

Chain of ABCB1 (P-glycoprotein) (P08183 whole entry): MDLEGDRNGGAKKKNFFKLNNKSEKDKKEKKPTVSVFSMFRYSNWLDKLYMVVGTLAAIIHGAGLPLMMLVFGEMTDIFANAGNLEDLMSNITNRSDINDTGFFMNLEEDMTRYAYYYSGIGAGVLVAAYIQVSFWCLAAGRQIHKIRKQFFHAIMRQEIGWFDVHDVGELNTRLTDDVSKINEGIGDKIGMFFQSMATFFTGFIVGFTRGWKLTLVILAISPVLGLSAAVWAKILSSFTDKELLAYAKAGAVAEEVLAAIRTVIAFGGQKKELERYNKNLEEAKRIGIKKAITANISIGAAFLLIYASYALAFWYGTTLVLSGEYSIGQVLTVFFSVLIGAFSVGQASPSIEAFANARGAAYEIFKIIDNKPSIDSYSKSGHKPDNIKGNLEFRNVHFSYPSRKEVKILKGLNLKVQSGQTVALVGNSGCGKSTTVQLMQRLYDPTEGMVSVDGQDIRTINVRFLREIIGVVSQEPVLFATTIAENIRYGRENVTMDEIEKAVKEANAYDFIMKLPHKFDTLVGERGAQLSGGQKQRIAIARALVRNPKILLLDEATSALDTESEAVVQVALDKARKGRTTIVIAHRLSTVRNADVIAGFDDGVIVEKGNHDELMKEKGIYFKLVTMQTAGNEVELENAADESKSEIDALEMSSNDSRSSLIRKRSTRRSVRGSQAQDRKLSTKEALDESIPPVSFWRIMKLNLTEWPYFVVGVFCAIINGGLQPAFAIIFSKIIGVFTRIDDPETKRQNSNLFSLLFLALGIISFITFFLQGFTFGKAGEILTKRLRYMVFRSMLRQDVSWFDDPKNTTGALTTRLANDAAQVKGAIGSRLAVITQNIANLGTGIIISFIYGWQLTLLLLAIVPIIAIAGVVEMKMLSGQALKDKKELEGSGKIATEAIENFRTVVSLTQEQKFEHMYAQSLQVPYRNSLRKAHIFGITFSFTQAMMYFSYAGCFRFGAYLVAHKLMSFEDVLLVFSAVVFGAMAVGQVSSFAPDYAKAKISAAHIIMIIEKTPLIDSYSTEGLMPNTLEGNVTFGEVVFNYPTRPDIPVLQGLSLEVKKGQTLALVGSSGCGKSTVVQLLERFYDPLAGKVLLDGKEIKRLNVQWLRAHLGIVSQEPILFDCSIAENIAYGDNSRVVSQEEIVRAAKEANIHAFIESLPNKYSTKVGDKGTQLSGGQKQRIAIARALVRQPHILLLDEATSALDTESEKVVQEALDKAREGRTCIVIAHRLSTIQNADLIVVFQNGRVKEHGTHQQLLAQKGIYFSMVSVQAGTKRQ

Tested on in the first series: not listed separately
In words: Synergistic cytotoxicity against mouse L5178 cells assessed as combination index at ED50 using 37.5:1 test compound to doxorubicin ratio after 48 hrs by MTT-based checkerboard microplate method. It counts as functional.
Settings: not given
An outline of the steps:
(§1)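 Checkerboard microplate combinations of compound with doxorubicin at constant molar ratios. 5 × 10^4 cells/well in McCoy's 5A, 48 h at 37°C, 5% CO2. MTT added to 0.5 mg/mL final for 4 h, SDS/HCl overnight, OD read at 540 and 630 nm. Combination indices derived per ratio for 50%, 75% and 90% growth inhibition by median-effect analysis.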
Consider `CCO/N=C1/C=C2[C@H](CC[C@]3(C)[C@@H]([C@@]4(C)OC(C)(C)O[C@@H]4CCC(C)(C)O)CC[C@@]23O)[C@@]2(C)C[C@@H]3OC(C)(C)O[C@@H]3C[C@@H]12`, for which the CI amounted to 0.63.
The same measure, in the same setting: the same measure for `CC(C)(O)CC[C@H]1OC(C)(C)O[C@]1(C)[C@H]1CC=C2C3=C/C(=N\OC(C)(C)C)[C@@H]4C[C@H]5OC(C)(C)O[C@H]5C[C@]4(C)[C@H]3CC[C@@]21C`: 1.16; for `CO/N=C1/C=C2C3=CC[C@H]([C@@]4(C)OC(C)(C)O[C@@H]4CCC(C)(C)O)[C@@]3(C)CC[C@@H]2[C@@]2(C)C[C@@H]3OC(C)(C)O[C@@H]3C[C@@H]12`: 0.77.

Tested on in a further series: not listed separately
As to the kind of experiment: Synergistic cytotoxicity against mouse L5178 cells expressing human ABCB1 assessed as combination index at ED75 using 30:1 test compound to doxorubicin ratio after 48 hrs by MTT-based checkerboard microplate method.
Settings: not given
It counts as functional. The essentials: as §1
On to `CCO/N=C1/C=C2[C@H](CC[C@]3(C)[C@@H]([C@@]4(C)OC(C)(C)O[C@@H]4CCC(C)(C)O)CC[C@@]23O)[C@@]2(C)C[C@@H]3OC(C)(C)O[C@@H]3C[C@@H]12`, for which the CI was 0.23.
As to `CC(C)(O)CC[C@H]1OC(C)(C)O[C@]1(C)[C@H]1CC=C2C3=C/C(=N\OC(C)(C)C)[C@@H]4C[C@H]5OC(C)(C)O[C@H]5C[C@]4(C)[C@H]3CC[C@@]21C`, the CI worked out at 0.38.
On the same count and under the same terms, the same measure for `CO/N=C1/C=C2C3=CC[C@H]([C@@]4(C)OC(C)(C)O[C@@H]4CCC(C)(C)O)[C@@]3(C)CC[C@@H]2[C@@]2(C)C[C@@H]3OC(C)(C)O[C@@H]3C[C@@H]12`: 0.22.

Tested on in a further series: not listed separately
In words: Synergistic cytotoxicity against mouse L5178 cells expressing human ABCB1 assessed as combination index at ED75 using 1.875:1 test compound to doxorubicin ratio after 48 hrs by MTT-based checkerboard microplate method. In kind it is functional.
Settings: not given
An outline of the steps: as §1
In the case of `CCO/N=C1/C=C2[C@H](CC[C@]3(C)[C@@H]([C@@]4(C)OC(C)(C)O[C@@H]4CCC(C)(C)O)CC[C@@]23O)[C@@]2(C)C[C@@H]3OC(C)(C)O[C@@H]3C[C@@H]12`, the CI is 0.17.

Tested on in the next series: not listed separately
In words: Synergistic cytotoxicity against mouse L5178 cells expressing human ABCB1 assessed as combination index at ED50 using 1.875:1 test compound to doxorubicin ratio after 48 hrs by MTT-based checkerboard microplate method.
Settings: not given
In kind it is functional. The essentials: as §1
Consider `CCO/N=C1/C=C2[C@H](CC[C@]3(C)[C@@H]([C@@]4(C)OC(C)(C)O[C@@H]4CCC(C)(C)O)CC[C@@]23O)[C@@]2(C)C[C@@H]3OC(C)(C)O[C@@H]3C[C@@H]12`, for which the CI was found to be 0.36.

Tested on in a further series: not listed separately
In words: Synergistic cytotoxicity against mouse L5178 cells assessed as combination index at ED90 using 37.5:1 test compound to doxorubicin ratio after 48 hrs by MTT-based checkerboard microplate method. In kind it is functional.
Settings: not given
The essentials:
as §1
Consider `CCO/N=C1/C=C2[C@H](CC[C@]3(C)[C@@H]([C@@]4(C)OC(C)(C)O[C@@H]4CCC(C)(C)O)CC[C@@]23O)[C@@]2(C)C[C@@H]3OC(C)(C)O[C@@H]3C[C@@H]12`, for which the CI came to 0.45.
Still for that read-out and setting: as for `CC(C)(O)CC[C@H]1OC(C)(C)O[C@]1(C)[C@H]1CC=C2C3=C/C(=N\OC(C)(C)C)[C@@H]4C[C@H]5OC(C)(C)O[C@H]5C[C@]4(C)[C@H]3CC[C@@]21C`, the figure is 0.64.
As to `CO/N=C1/C=C2C3=CC[C@H]([C@@]4(C)OC(C)(C)O[C@@H]4CCC(C)(C)O)[C@@]3(C)CC[C@@H]2[C@@]2(C)C[C@@H]3OC(C)(C)O[C@@H]3C[C@@H]12`, the CI was determined as 0.31.

Tested on in a further series: not listed separately
As to the kind of experiment: Synergistic cytotoxicity against mouse L5178 cells expressing human ABCB1 assessed as combination index at ED90 using 1.875:1 test compound to doxorubicin ratio after 48 hrs by MTT-based checkerboard microplate method. In kind it is functional.
Settings: not given
The essentials:
as §1
As to `CCO/N=C1/C=C2[C@H](CC[C@]3(C)[C@@H]([C@@]4(C)OC(C)(C)O[C@@H]4CCC(C)(C)O)CC[C@@]23O)[C@@]2(C)C[C@@H]3OC(C)(C)O[C@@H]3C[C@@H]12`, the CI is 0.1.

Tested on in the next series: not listed separately
As to the kind of experiment: Synergistic cytotoxicity against mouse L5178 cells assessed as combination index at ED50 using 300:1 test compound to doxorubicin ratio after 48 hrs by MTT-based checkerboard microplate method. It counts as functional.
Settings: not given
The essentials:
as §1
Turning to `CCO/N=C1/C=C2[C@H](CC[C@]3(C)[C@@H]([C@@]4(C)OC(C)(C)O[C@@H]4CCC(C)(C)O)CC[C@@]23O)[C@@]2(C)C[C@@H]3OC(C)(C)O[C@@H]3C[C@@H]12`, the CI is recorded as 0.8.
`CC(C)(O)CC[C@H]1OC(C)(C)O[C@]1(C)[C@H]1CC=C2C3=C/C(=N\OC(C)(C)C)[C@@H]4C[C@H]5OC(C)(C)O[C@H]5C[C@]4(C)[C@H]3CC[C@@]21C`: the CI worked out at 0.77.
The same measure, in the same setting: as for `CO/N=C1/C=C2C3=CC[C@H]([C@@]4(C)OC(C)(C)O[C@@H]4CCC(C)(C)O)[C@@]3(C)CC[C@@H]2[C@@]2(C)C[C@@H]3OC(C)(C)O[C@@H]3C[C@@H]12`, the figure is 0.85.

Tested on in a further series: not listed separately
In words: Synergistic cytotoxicity against mouse L5178 cells expressing human ABCB1 assessed as combination index at ED90 using 15:1 test compound to doxorubicin ratio after 48 hrs by MTT-based checkerboard microplate method. It counts as functional.
Settings: not given
The essentials: as §1
`CCO/N=C1/C=C2[C@H](CC[C@]3(C)[C@@H]([C@@]4(C)OC(C)(C)O[C@@H]4CCC(C)(C)O)CC[C@@]23O)[C@@]2(C)C[C@@H]3OC(C)(C)O[C@@H]3C[C@@H]12`: the CI is recorded as 0.19.
As for `CC(C)(O)CC[C@H]1OC(C)(C)O[C@]1(C)[C@H]1CC=C2C3=C/C(=N\OC(C)(C)C)[C@@H]4C[C@H]5OC(C)(C)O[C@H]5C[C@]4(C)[C@H]3CC[C@@]21C`, the CI stood at 0.28.
For the molecule `CO/N=C1/C=C2C3=CC[C@H]([C@@]4(C)OC(C)(C)O[C@@H]4CCC(C)(C)O)[C@@]3(C)CC[C@@H]2[C@@]2(C)C[C@@H]3OC(C)(C)O[C@@H]3C[C@@H]12`, the CI was found to be 0.16.

Tested on in another series: not listed separately
As to the kind of experiment: Synergistic cytotoxicity against mouse L5178 cells expressing human ABCB1 assessed as combination index at ED50 using 3.75:1 test compound to doxorubicin ratio after 48 hrs by MTT-based checkerboard microplate method. It counts as functional.
Settings: not given
The essentials:
as §1
Consider `CCO/N=C1/C=C2[C@H](CC[C@]3(C)[C@@H]([C@@]4(C)OC(C)(C)O[C@@H]4CCC(C)(C)O)CC[C@@]23O)[C@@]2(C)C[C@@H]3OC(C)(C)O[C@@H]3C[C@@H]12`, for which the CI is 0.27.
As to `CC(C)(O)CC[C@H]1OC(C)(C)O[C@]1(C)[C@H]1CC=C2C3=C/C(=N\OC(C)(C)C)[C@@H]4C[C@H]5OC(C)(C)O[C@H]5C[C@]4(C)[C@H]3CC[C@@]21C`, the CI came out at 0.31.
For `CO/N=C1/C=C2C3=CC[C@H]([C@@]4(C)OC(C)(C)O[C@@H]4CCC(C)(C)O)[C@@]3(C)CC[C@@H]2[C@@]2(C)C[C@@H]3OC(C)(C)O[C@@H]3C[C@@H]12`, the CI was found to be 0.2.

Tested on in another series: not listed separately
As to the kind of experiment: Synergistic cytotoxicity against mouse L5178 cells expressing human ABCB1 assessed as combination index at ED50 using 60:1 test compound to doxorubicin ratio after 48 hrs by MTT-based checkerboard microplate method. It counts as functional.
Settings: not given
The essentials:
as §1
As to `CC(C)(O)CC[C@H]1OC(C)(C)O[C@]1(C)[C@H]1CC=C2C3=C/C(=N\OC(C)(C)C)[C@@H]4C[C@H]5OC(C)(C)O[C@H]5C[C@]4(C)[C@H]3CC[C@@]21C`, the CI stood at 0.51.
On the same count and under the same terms, as for `CO/N=C1/C=C2C3=CC[C@H]([C@@]4(C)OC(C)(C)O[C@@H]4CCC(C)(C)O)[C@@]3(C)CC[C@@H]2[C@@]2(C)C[C@@H]3OC(C)(C)O[C@@H]3C[C@@H]12`, the figure is 0.33.

Tested on in the next series: not listed separately
In words: Cytotoxicity against mouse L5178 cells after 48 hrs by MTT assay. It counts as functional, cell-based. Conditions: L5178, 48 h. The essentials:
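Parental mouse lymphoma L5178 and the MDR line made by pHa MDR1/A retrovirus transfection, selected with 60 µg/L colchicine. Grown in McCoy's 5A with horse serum at 37°C, 5% CO2. 5 x 10^4 cells/well, serial compound dilutions, 48 h. MTT added to 0.5 mg/mL final for 4 h, then 10% SDS in 0.01 M HCl overnight, OD read at 540 and 630 nm. IC50 taken as median cytotoxic activity (Dm) from control lanes of checkerboard plates, n=2.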
For orientation: Tetrazolium dyes change colour on reduction, which living cells bring about.
As for `CCO/N=C1/C=C2[C@H](CC[C@]3(C)[C@@H]([C@@]4(C)OC(C)(C)O[C@@H]4CCC(C)(C)O)CC[C@@]23O)[C@@]2(C)C[C@@H]3OC(C)(C)O[C@@H]3C[C@@H]12`, the half-maximal inhibitory concentration (IC50) – broadly, the midpoint of a concentration-inhibition curve – stood at 37.3 µM.
Take `CC(C)(O)CC[C@H]1OC(C)(C)O[C@]1(C)[C@H]1CC=C2C3=C/C(=N\OC(C)(C)C)[C@@H]4C[C@H]5OC(C)(C)O[C@H]5C[C@]4(C)[C@H]3CC[C@@]21C`: the IC50 turned out to be 63.8 µM.
Consider `CO/N=C1/C=C2C3=CC[C@H]([C@@]4(C)OC(C)(C)O[C@@H]4CCC(C)(C)O)[C@@]3(C)CC[C@@H]2[C@@]2(C)C[C@@H]3OC(C)(C)O[C@@H]3C[C@@H]12`, for which the IC50 came to 46 µM.

Tested on in the next series: not listed separately
As to the kind of experiment: Synergistic cytotoxicity against mouse L5178 cells assessed as combination index at ED75 using 150:1 test compound to doxorubicin ratio after 48 hrs by MTT-based checkerboard microplate method. It counts as functional.
Settings: not given
The essentials:
as §1
For `CCO/N=C1/C=C2[C@H](CC[C@]3(C)[C@@H]([C@@]4(C)OC(C)(C)O[C@@H]4CCC(C)(C)O)CC[C@@]23O)[C@@]2(C)C[C@@H]3OC(C)(C)O[C@@H]3C[C@@H]12`, the CI is on record as 0.67.
Consider `CC(C)(O)CC[C@H]1OC(C)(C)O[C@]1(C)[C@H]1CC=C2C3=C/C(=N\OC(C)(C)C)[C@@H]4C[C@H]5OC(C)(C)O[C@H]5C[C@]4(C)[C@H]3CC[C@@]21C`, for which the CI came out at 0.85.
On the same count and under the same terms, the same measure for `CO/N=C1/C=C2C3=CC[C@H]([C@@]4(C)OC(C)(C)O[C@@H]4CCC(C)(C)O)[C@@]3(C)CC[C@@H]2[C@@]2(C)C[C@@H]3OC(C)(C)O[C@@H]3C[C@@H]12`: 0.67.

For another series, the target named is ABCB1 (P-glycoprotein) (Homo sapiens, UniProt P08183). In words: Inhibition of human ABCB1 expressed in mouse L5178 cells assessed as increase in rhodamine-123 accumulation at 2 uM after 10 mins by flow cytometric analysis relative to control. It counts as cell-based. Conditions: mouse L5178 cells expressing human ABCB1, probe rhodamine-123. The essentials:
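Cells at 2 × 10^6/mL were preincubated 10 min with compound. Rhodamine 123 then added to 5.2 µM final, 20 min at 37 °C. Cells washed twice in PBS, resuspended and read by flow cytometry. Percent inhibition was scaled between MDR-cell accumulation (0%) and parental L5178 accumulation (100%). Controls: 100 nM tariquidar (positive) and 2% DMSO (negative).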
(In general: In flow cytometry, cells or beads pass a laser one at a time.)
Regarding `CCO/N=C1/C=C2[C@H](CC[C@]3(C)[C@@H]([C@@]4(C)OC(C)(C)O[C@@H]4CCC(C)(C)O)CC[C@@]23O)[C@@]2(C)C[C@@H]3OC(C)(C)O[C@@H]3C[C@@H]12`, the inhibition (usually the drop in the measured response relative to a control, in per cent) at 10 min, 2 µM worked out at 19%.
In the case of `CC(C)(O)CC[C@H]1OC(C)(C)O[C@]1(C)[C@H]1CC=C2C3=C/C(=N\OC(C)(C)C)[C@@H]4C[C@H]5OC(C)(C)O[C@H]5C[C@]4(C)[C@H]3CC[C@@]21C`, the inhibition at 10 min, 2 µM was 67.5%.
With `CO/N=C1/C=C2C3=CC[C@H]([C@@]4(C)OC(C)(C)O[C@@H]4CCC(C)(C)O)[C@@]3(C)CC[C@@H]2[C@@]2(C)C[C@@H]3OC(C)(C)O[C@@H]3C[C@@H]12`, the inhibition at 10 min, 2 µM came out at 33.4%.

The record behind these values is ChEMBL document CHEMBL4145462, “Nitrogen-containing ecdysteroid derivatives vs. multi-drug resistance in cancer: Preparation and antitumor activity of oximes, oxime ethers and a lactam” (Eur J Med Chem, 2018).
